Measurements: paper PMC7036014 (Molecular cell, 2019)
Changes are numbered by the printed parent chain.

Key:
[1] = molecular target: T1, SIRT1 (Homo sapiens, UniProt Q96EB6); assay: Intrinsic tryptophan fluorescence quenching binding assay, SIRT1; conditions: for Kd, SIRT1: tryptophan quenching
T1 sequence (Q96EB6 1-747): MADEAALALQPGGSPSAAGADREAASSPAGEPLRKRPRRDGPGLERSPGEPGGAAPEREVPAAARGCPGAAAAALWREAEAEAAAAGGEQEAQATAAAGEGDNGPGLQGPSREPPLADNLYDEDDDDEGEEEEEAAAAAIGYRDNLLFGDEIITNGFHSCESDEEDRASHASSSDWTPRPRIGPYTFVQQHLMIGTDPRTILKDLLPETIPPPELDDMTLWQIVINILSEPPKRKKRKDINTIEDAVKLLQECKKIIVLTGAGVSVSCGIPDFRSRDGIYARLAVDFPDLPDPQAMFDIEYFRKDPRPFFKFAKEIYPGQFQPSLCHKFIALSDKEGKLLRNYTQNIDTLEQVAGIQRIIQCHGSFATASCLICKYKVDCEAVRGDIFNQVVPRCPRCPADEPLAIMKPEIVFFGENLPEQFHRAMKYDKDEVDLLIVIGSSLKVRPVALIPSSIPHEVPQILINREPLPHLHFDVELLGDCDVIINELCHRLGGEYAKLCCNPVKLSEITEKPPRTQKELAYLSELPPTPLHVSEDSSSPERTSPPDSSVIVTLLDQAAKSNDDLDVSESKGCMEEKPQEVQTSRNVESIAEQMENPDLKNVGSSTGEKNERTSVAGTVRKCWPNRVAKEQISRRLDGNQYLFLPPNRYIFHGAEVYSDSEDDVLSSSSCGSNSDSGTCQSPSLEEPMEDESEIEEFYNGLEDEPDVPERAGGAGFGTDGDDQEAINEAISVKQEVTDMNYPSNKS

[2] = molecular target: T1, SIRT1; assay: 1,8-ANS displacement assay, SIRT1; format: binding; conditions: for Ki, SIRT1: displacement of 1,8-ANS
[3] = molecular target: T2, recombinant full-length murine PLIN5 (Mus musculus, UniProt Q8BVZ1); assay: Intrinsic tryptophan fluorescence quenching binding assay, PLIN5; conditions: for binding curve, PLIN5: tryptophan fluorescence
T2 sequence (Q8BVZ1 1-463): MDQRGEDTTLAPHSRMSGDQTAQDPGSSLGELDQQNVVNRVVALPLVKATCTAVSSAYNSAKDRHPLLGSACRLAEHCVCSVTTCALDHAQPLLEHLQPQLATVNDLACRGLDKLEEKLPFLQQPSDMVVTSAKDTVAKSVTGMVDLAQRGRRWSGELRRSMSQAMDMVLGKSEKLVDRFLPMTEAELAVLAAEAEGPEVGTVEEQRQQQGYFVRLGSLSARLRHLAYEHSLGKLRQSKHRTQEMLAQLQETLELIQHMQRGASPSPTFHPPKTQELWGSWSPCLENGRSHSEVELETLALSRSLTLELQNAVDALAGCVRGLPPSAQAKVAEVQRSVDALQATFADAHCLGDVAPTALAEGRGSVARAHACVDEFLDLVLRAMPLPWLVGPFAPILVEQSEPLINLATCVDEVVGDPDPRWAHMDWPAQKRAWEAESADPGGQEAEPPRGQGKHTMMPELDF
Summary of the method: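 Protein at 150 nM in 10 mM NaH2PO4, pH 7.5, titrated with ethanolic fatty acid. Excitation 295 nm, emission scanned 300–400 nm. Signal corrected for buffer-plus-ligand background. ΔF (F0−F) plotted against ligand to give a saturation curve. Kd taken from linear regression of the double-reciprocal transform. PLIN5: untagged full-length murine recombinant protein, n=4.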

[4] = molecular target: T1, SIRT1; assay: HPLC-MS/MS SIRT1 deacetylation assay with acetylated peptide substrates; format: biochemical; conditions: for activation of SIRT1 towards mutant p53 peptide (p53-W): 250 nM 18:1, 10 μM resveratrol, 1 μM SRT1720; for allosteric activation of SIRT1 towards wild-type p53 peptide: p53 peptide lacking hydrophobic residue at +1 or +6
Summary of the method: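 Recombinant SIRT1 (1 μM, E. coli-expressed) incubated with acetylated peptide (0–250 μM) plus fatty acid in 25 mM Tris, pH 8.0, 50 mM NaCl, 1 mM DTT, 1 mM NAD+ for 60 min at 37°C. Deacetylation quantified by HPLC-MS/MS with positive-mode electrospray. Km, Vmax and kcat obtained from Lineweaver-Burk plots.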

[5] = molecular target: T1, SIRT1; assay: Circular dichroic analysis of SIRT1 secondary structure with ligand; conditions: for shape of the CD spectrum of SIRT1: addition of ligand
[6] = molecular target: T3, PLIN5 (Mus musculus, UniProt Q8BVZ1); assay: 1,8-ANS displacement assay, PLIN5; format: binding, murine
T3 sequence (Q8BVZ1 1-463): T2 sequence (Q8BVZ1 1-463)
Summary of the method: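 Untagged recombinant PLIN5 (His-MBP tag removed by TEV protease) at 1 μM with 500 nM 1,8-ANS in 50 mM sodium phosphate, pH 7.5, 25°C. Competitor lipids added in increasing amounts, each mixed 60 s before reading fluorescence. I50 taken from the normalized displacement curve. Ki = I50/(1+[L]/KD), using the ANS KD from a Scatchard analysis of a protein titration.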

[7] = tested on: PGC-1α activity, MEFs; assay: PGC-1α luciferase reporter assay in MEFs; format: cell-based, mouse
[8] = molecular target: T4, PLIN5-pM (S155E) (Mus musculus, UniProt Q8BVZ1, S155E); assay: Tryptophan fluorescence quenching binding assay, PLIN5-pM; parameters: species or system murine
T4 sequence (Q8BVZ1 1-463 S155E): T2 sequence (Q8BVZ1 1-463) with S155E

[9] = acetylated PGC-1α peptide substrate

With `CCCCCCCCCCCCCCCC(=O)O` [16:0, palmitic acid] the “Kd, SIRT1” value [1] was “No fatty acid binding was observed”, the “Ki, SIRT1” value [2] was “not observed” and the “binding curve, PLIN5” value [3] was “Saturable binding curves”. The “stimulation of SIRT1 deacetylase activity” value [4, 9] was “unable to stimulate” and the “shape of the CD spectrum of SIRT1” value [5] was “did not alter”.
With `CCCCCC/C=C\CCCCCCCC(=O)O` [16:1, palmitoleic acid] the Kd [1] was 0.1 ± 0.003 µM, the Ki [6] was 9.9 ± 0.07 µM and the Ki [2] was 12.5 ± 0.06 µM. The Kd [3] was 0.082 ± 0.012 µM, the “binding curve, PLIN5” value [3] was “Saturable binding curves” and the “PGC-1α activity with cAMP, individual fatty acid loading” value ([7]; vs non-loaded or 18:0/16:0 loaded cells) was “synergized with cAMP”. The “Km of SIRT1 towards the PGC-1α peptide” value [4, 9] was “lowering”, the “SIRT1 catalytic efficiency (Kcat/Km) towards the PGC-1α peptide” value [4, 9] was “increase” and the “α-helical content of SIRT1” value ([5]; with ligand, 23% without ligand) was 25.9%. For the same compound, the Kd [8] was 0.023 ± 0.003 µM and the “increase in binding affinity of PLIN5-pM” value ([8]; PLIN5-pM vs comparator) was 3.4 fold.
With `CCCCCCCCCCCCCCCCCC(=O)O` [18:0, stearic acid] the “Kd, SIRT1” value [1] was “No fatty acid binding was observed”, the Ki [6] was 17.7 ± 0.04 µM and the “Ki, SIRT1” value [2] was “not observed”. For the same compound, the “binding curve, PLIN5” value [3] was “Saturable binding curves”, the “stimulation of SIRT1 deacetylase activity” value [4, 9] was “unable to stimulate” and the “shape of the CD spectrum of SIRT1” value [5] was “did not alter”.
For `CCCCC/C=C\C/C=C\C/C=C\C/C=C\CCCC(=O)O` [20:4, arachidonic acid], the “binding curve, PLIN5” value [3] was “Saturable binding curves”.
With `CN(C)C(=O)Nc1cccc(-c2ccc(N(C)C)cc2)c1` [ATGLstatin, reference compound] the “effects of β-adrenergic stimulation on PGC-1α activity in 18:1 loaded cells” value ([7]; 30 μM ATGL inhibitor) was “blocked”.
`O=C(Nc1ccccc1-c1cn2c(CN3CCNCC3)csc2n1)c1cnc2ccccc2n1` [SRT1720, reference compound] was tested, and the “activation of SIRT1 towards mutant p53 peptide (p53-W)” value [4] was “activated” and the “allosteric activation of SIRT1 towards wild-type p53 peptide” value [4] was “did not respond”.
With `Oc1ccc(/C=C/c2cc(O)cc(O)c2)cc1` [resveratrol, reference compound] the “activation of PGC-1α in Sirt1 knockout cells rescued with GFP tagged human Sirt1” value ([7]; Sirt1 knockout MEFs + human Sirt1) was “restored”, the “regulation of PGC-1α in Sirt1 knockout cells rescued with Sirt1-E230K mutant” value ([7]; Sirt1 knockout MEFs + human Sirt1 E230K) was “did not restore” and the “activation of SIRT1 towards mutant p53 peptide (p53-W)” value [4] was “activated”. For the same compound, the “allosteric activation of SIRT1 towards wild-type p53 peptide” value [4] was “did not respond”.
